Screens as filed in PubChem.
Sampled rows, rich in hits. Any-hit rate of the full collection: about 3.3%.
ROMK mod: human ROMK K+ channel modulation, primary screen | P48048 | Tet-inducible ROMK, thallium flux fluorescence; actives lie on both sides | B-score at 10 µM | hit rate 2% among 130,000;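 active = signal ratio slope over the read window, or its plate-corrected B-score, at least 3 SD from the plate mean, either direction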;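 note: B-score of the F/F0 ratio slope over 7 to 12 s after thallium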
Target sequence (P48048 whole entry, looked up): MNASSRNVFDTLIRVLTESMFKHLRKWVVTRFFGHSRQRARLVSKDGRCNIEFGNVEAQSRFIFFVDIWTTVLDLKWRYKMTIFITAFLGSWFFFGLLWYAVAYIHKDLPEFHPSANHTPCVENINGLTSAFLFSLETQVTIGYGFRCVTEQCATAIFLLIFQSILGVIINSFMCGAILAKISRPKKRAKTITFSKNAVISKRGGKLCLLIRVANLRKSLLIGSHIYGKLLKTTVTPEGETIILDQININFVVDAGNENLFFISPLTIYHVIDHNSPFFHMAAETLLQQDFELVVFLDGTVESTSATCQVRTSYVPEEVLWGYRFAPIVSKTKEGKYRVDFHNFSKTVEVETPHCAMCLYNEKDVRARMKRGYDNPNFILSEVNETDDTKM
KCC2 mod: modulators of human KCC2 chloride dependent transport. Q9H2X9. B-score of Tl+ flux slope (higher = more flux/activation; lower = inhibition) at 10 µM. hit rate 2.2% among 190,000. KCC2 cells, thallium flux FluoZin-2 fluorescence;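 active = thallium flux slope and its plate-corrected score both differing from the plate sample mean at a set confidence after two filtering rounds, in either direction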;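 note: slope of fluorescence scaled to starting intensity during 10 to 20 s after thallium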
ABCB1 block: blocks JC-1 efflux by human ABCB1 transporter | P08183 | CCRF-Adr cells, flow cytometry | hit rate 0.067% among 190,000 | inhibition, % at 6.6 µM; in the data active = inhibition above about 40%;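 note: 0% = vehicle and 100% = reference inhibitor; higher value means more JC-1 retained so stronger ABCB1 efflux block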
ABCG2 inh: inhibitors of human ABCG2 transporter, ABCB1 counter-screen; IgMXP3 cells, JC-1 efflux, flow cytometry; inhibition, % at 6.6 µM; AID 1325; Q9UNQ0; hit rate 0.1% among 190,000;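 active = inhibition above 80%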;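 note: 0% = DMSO and 100% = nicardipine control wells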
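Incubation: cells with compound and JC-1, 10 min at 25 °C, rotating, no wash / Test system: IgMXP3 (ABCG2) plus far-red-tagged CCRF-Adr (ABCB1) cells / Compound dosing: one concentration, 6.6 µM final / Also added: JC-1 fluorescent substrate / Evaluation: efflux inhibition in percent versus controls / Detection: flow cytometry, 530 nm JC-1 signal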
PMI activator: phosphomannose isomerase (human) activation; P34949; purified human PMI, coupled resazurin fluorescence, 20 min; active compounds read high; 1 = vehicle control, 0 substrate-free wells; activation factor at 20 µM; hit rate 0.005% among 190,000; AID 1214;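 active = activation factor of 2 or more at 20 µM, relative to plate controls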
PMI act satM6P: increases human PMI activity with near-saturating mannose 6-phosphate | P34949 | coupled PMI enzyme assay, resazurin fluorescence, 20 min; active compounds read high; 1 = untreated enzyme, 0 = substrate-free blank | activation factor at 20 µM | hit rate 0.34% among 190,000 | AID 1216;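 active = activation factor of 2 or more at 20 µM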
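Material: human phosphomannose isomerase with PGI, G6PDH, diaphorase coupling enzymes / Reagent: Man-6-P substrate 1.0 mM / Dosing: single compound dose of 20 µM, 1% DMSO final / Incubation: enzyme reaction with compound 20 min at room temperature / Signal: resorufin fluorescence (Ex 544/Em 590 nm) from resazurin via diaphorase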
ROMK retest: human ROMK channel modulation, retest confirmation. shares compounds with ROMK mod. ROMK thallium flux, fluorescence ratio; active compounds read low. normalized thallium flux (F/F0 slope) at 10 µM. hit rate 54% among 3,000. AID 1917;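 active = Flux at 10 µM at least 3 SD below or above vehicle control mean in one or both replicates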
* marks the source's active call; other numbers are inactive results; i = inactive; x = no result given.

SMILES | ROMK mod | KCC2 mod | ABCB1 block | ABCG2 inh | PMI activator | PMI act satM6P | ROMK retest
CCOc1ccc(NC(=O)CCN2CCN(S(=O)(=O)c3cc(Cl)ccc3OC)CC2)cc1 | -2.4* | x | 1 | 4 | 0.9 | 0.9 | 0.062*
O=C(COC(=O)c1ccccc1F)Nc1cccnc1Cl | -0.3 | -0.052 | 1 | 7 | 1 | 0.9 | x
O=C(Nc1ccccc1)Nc1ncc([N+](=O)[O-])s1 | -1.8 | -1.4 | 0 | 9 | 1.1 | 1 | 0.064*
Cc1ccc(S(=O)(=O)/N=C2/NC(=O)/C(=C/c3ccccc3)S2)cc1 | -4.6* | 1.1 | 0 | 0 | 0.9 | 0.9 | 0.051*
COC(=O)c1cc(OC)c(OC)cc1NC(=O)CSc1ccccc1 | x | x | 5 | 10 | 0.9 | 1 | x
O=c1c2ccccc2nnn1CSc1nnc(C2COc3ccccc3O2)n1-c1ccccc1 (configuration not stated) | -2.9* | -1.4 | 3 | 3 | 1.2 | 1 | 0.042*
S=c1nc(-c2ccccc2)n(CCCn2ccnc2)c2c1CCCC2 | x | 0.93 | 0 | 0 | 1 | 1 | x
Cc1cccc(-c2nc(CS(=O)CC(=O)NCCCSC3CCCCC3)c(C)o2)c1 (configuration not stated) | -4* | -1.1 | 1 | 2 | 0.9 | 0.9 | 0.059*
CCCCN(CCCC)CC(O)COc1ccccc1C(=O)Nc1ccccc1 (configuration not stated) | -3.5* | -0.27 | 7 | 4 | 1 | 1.1 | 0.053*
COc1cccc(/C(O)=C/c2nc3ccc(C(=O)NCCc4cccc(C)c4)cc3[nH]c2=O)c1 | x | 0.013 | 0 | -4 | 1 | 1.1 | 0.062*
CC1=C([N+](=O)[O-])C(c2ccccc2C(F)(F)F)NC(=O)N1C (configuration not stated) | x | 0.84 | x | x | x | x | x
CCOC(=O)CNC(=O)CCCCCC(=O)NCC(=O)OCC | 0.092 | 0.14 | 0 | 1 | 1 | 1 | 0.071
CCOC(=O)N1CCN(C(=O)CN(Cc2ccccc2)S(C)(=O)=O)CC1 | 0.78 | 0.44 | 0 | 1 | 0.9 | 0.9 | x
C/C(=N\NC(=O)c1ccccc1[N+](=O)[O-])c1ccc(Br)s1 | 0.26 | 0.79 | 1 | 19 | 1 | 0.9 | x
CSc1nccc(-c2nn(-c3ccc(C)cc3)ccc2=O)n1 | 4.4* | x | 0 | 4 | 1.1 | 1.1 | 0.093
Cc1ccc(C(C)C)c(OCc2nn(CC(=O)c3ccc(OC(F)F)cc3)c3[n+]2CCCCC3)c1 | -4.2* | -0.44 | 0 | 3 | 1 | 0.9 | 0.055*
CC(=O)c1ccc2cccc3c2c1N=CN3C | x | x | 3 | 5 | 0.6 | 0.4 | 0.049*
CCCC1=C(C(=O)OCC)C(c2cccnc2)n2nc(C)nc2N1 (configuration not stated) | x | -0.31 | x | x | x | x | x
COc1ccc(NC(=S)N/N=C/c2cccn2Cc2ccc(F)cc2)cc1 | -0.76 | -0.027 | -1 | -2 | 1 | 1 | x
CC(C)NC(=O)NC(=O)COC(=O)c1cc[n+]([O-])cc1 | -0.12 | 1.2 | 0 | 7 | 1 | 1 | x
Cc1cc(/C=N\NC(=O)COc2cccc3cccnc23)c(C)n1-c1ccccc1 | 0.032 | -2.2 | 2 | 15 | 1 | 0.9 | x
CC(C)N1CC=C2C(C#N)=C(N)C(C#N)(C#N)[C@H](c3ccoc3)[C@H]2C1 | x | i | 1 | 4 | 0.6 | 0.4 | x
CCOC(=O)C1(CCCc2ccccc2)CCN(C(=O)CCOC)CC1 | 0.52 | -0.16 | 0 | -1 | 1 | 1.1 | x
O=C(Nc1nc2c(s1)CCCC2=O)c1cnccn1 | 0.21 | -0.49 | 0 | 0 | 0.9 | 1 | x
Cc1cccc2cc3c(N)c(C(=O)N4CCc5ccccc54)sc3nc12 | -0.14 | 0.19 | 13 | 12 | 0.8 | 0.9 | x
SMILES | ROMK mod | KCC2 mod | ABCB1 block | ABCG2 inh | PMI activator | PMI act satM6P | ROMK retest
COc1ccc(C(=O)NN(C)c2nc(C(F)(F)F)nc3ccccc23)cc1 | 3.5* | -1.3 | 0 | 3 | 1 | 1 | 0.078
Cn1c(C(C)(O)C(O)c2ccccc2)nc2ccccc21 (configuration not stated) | -0.67 | -0.0078 | 0 | 2 | 0.9 | 0.9 | x
CCCC[N+](CC#Cc1ccccc1)(CCCC)CCCS(=O)(=O)[O-] | 0.033 | 0.27 | 2 | 5 | 1 | 1 | x
CCOc1ccccc1CNS(=O)(=O)c1ccc2[nH]c(=O)sc2c1 | -3.5* | -1.3 | 0 | 15 | 0.8 | 0.9 | 0.075
CC1=C(C)CS(=O)N(S(=O)(=O)c2ccccc2)C1 (configuration not stated) | -5.5* | x | 1 | 2 | 1.1 | 1.1 | 0.047*
COC(=O)C1CCN(C(=O)c2sc3nc(-c4ccc(F)cc4)cn3c2C)CC1 | x | -0.79 | 5 | 3 | 0.8 | 0.8 | x
CN(C)c1nc(C=C(C#N)C#N)c(Cl)n1-c1ccc(F)cc1 | -3.9* | -0.091 | 2 | 3 | 1.1 | 0.9 | 0.059*
CCCn1c(=N)n(CC(=O)c2ccc([N+](=O)[O-])cc2)c2ccccc21 | -4.4* | x | 0 | 2 | 1.2 | 1.1 | 0.072
CC(=O)N1N=C(c2ccc(C)o2)CC1c1cccc(F)c1 (configuration not stated) | 0.5 | x | 0 | 0 | 0.9 | 0.9 | x
Cc1nc2ncccn2c1-c1csc(Nc2ccc(N(C)C)cc2)n1 | 7.2* | -1.4 | 1 | 21 | 0.9 | 0.7 | 0.093
CC(C)(C)n1nnnc1C(c1cccc(C#N)c1)N1CCCc2ccccc21 (configuration not stated) | -4* | x | 2 | 3 | 1.1 | 0.9 | 0.065*
CC(=O)c1c(C)nc(-c2ccc(Cl)cc2)nc1N | -0.5 | 1.6 | 0 | 8 | 1 | 1 | x
O=C(CSc1nc2ccccc2c(=O)n1-c1ccc(F)cc1)Nc1ccc(N2CCOCC2)cc1 | x | 0.035 | 0 | 0 | 1 | 1 | x
CC(C)CC(=O)Nc1ccc(-c2nnn(CC(=O)NCc3ccco3)n2)cc1 | 0.11 | -0.014 | 0 | 1 | 1 | 0.9 | x
CCCC(NS(=O)(=O)c1ccc(Br)cc1)C(=O)O (configuration not stated) | x | 1.5 | -1 | -1 | 0.9 | 1 | x
O=C(CSc1nnc(-c2ccco2)n1Cc1ccccc1)NCc1ccccc1 | -2.4 | -0.07 | 1 | 4 | 0.9 | 0.9 | x
CCCCn1c(NC(=O)c2ccccc2Cl)c(C#N)c2nc3ccccc3nc21 | x | 1.2 | 0 | 1 | 0.9 | 0.5 | x
